Series [1] can be described thus: Antiinflammatory activity in human whole blood cells assessed as inhibition of TNF-alpha-induced IL8 production after 16 to 18 hrs. Format: functional, cell-based. In short, it runs like this:
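Heparinized blood from healthy, nonmedicated volunteers (final 50% in RPMI 1640/10% human AB serum) was preincubated 1 h at 37 °C, 5% CO2 with ten-point compound titrations. It was then stimulated with TNFα (final 1 nM) overnight (16-18 h). Plasma IL-8 was measured by MSD ECL sandwich immunoassay.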

In the next series the test system is THP-1. Description: Antiinflammatory activity in human THP1 cells assessed as inhibition of LPS-induced TNFalpha production after 3 hrs. In kind it is functional, cell-based. The conditions noted are these: THP-1, 3 h. In a few lines: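 THP-1 cells (1.5 × 10^6/mL in RPMI 1640, 10% heat-inactivated FBS, 30 μM βME) given 3-fold serial DMSO dilutions of compound, then LPS. Incubation 3 h at 37 °C, 5% CO2. Secreted TNFα measured in medium by MSD electrochemiluminescence. Results expressed as percent of control relative to DMSO (HI) and no-LPS (LO) wells.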

The target in series [2] is Mitogen-activated protein kinase 14 (Homo sapiens, UniProt Q16539). Description: Inhibition of p38alpha MAP kinase.
A short description of series [3]: AUC in Sprague-Dawley rat at 2 mg/kg, po. In kind it is ADME, organism-based. More on the design: dose 2 mg/kg, route oral. The conditions noted are these: plasma.
Series [4] can be described thus: Oral bioavailability in Sprague-Dawley rat at 2 mg/kg. In kind it is ADME, organism-based. The conditions noted are these: in vivo.
Series [5] in a line: Half life in Sprague-Dawley rat at 2 mg/kg, iv. In kind it is ADME, organism-based. More on the design: dose 2 mg/kg, route intravenous. The conditions noted are these: in vivo. In a few lines: (§1)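 Single iv dose of 2.0 mg/kg, formulated in DMSO.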
The species entered for series [6] is Rattus norvegicus. Description: Antiarthritic activity in Lewis rat assessed as reduction in collagen-induced paw swelling. Format: functional. In short, it runs like this: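 Arthritis induced by intradermal porcine type II collagen emulsified 1:1 in incomplete Freund's adjuvant. Animals were grouped at disease onset (10-12 days post-immunization) and dosed orally once daily for 7 days. Paw diameter was measured daily on days 0-7. Area under the paw-swelling curve gave percent inhibition versus vehicle.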

Series [7] deals with Rattus norvegicus. Description: Antiinflammatory activity in po dosed Lewis rat assessed as inhibition of LPS-induced TNFalpha production administered 1 hrs prior to LPS challenge after 90 mins.
Series [8] is described as follows: Volume of distribution at steady state in Sprague-Dawley rat at 2 mg/kg, iv. More on the design: dose 2 mg/kg, route intravenous. Format: ADME, organism-based. The following applies: in vivo, read-out: Vdss. In a few lines:
as §1

A short description of series [9]: Clearance in Sprague-Dawley rat at 2 mg/kg, iv. In kind it is ADME, organism-based. More on the design: dose 2 mg/kg, route intravenous. The conditions noted are these: in vivo. In short, it runs like this: as §1

The structures appear in SMILES notation.

Mitogen-activated protein kinase 14, sequence (Q16539 whole entry): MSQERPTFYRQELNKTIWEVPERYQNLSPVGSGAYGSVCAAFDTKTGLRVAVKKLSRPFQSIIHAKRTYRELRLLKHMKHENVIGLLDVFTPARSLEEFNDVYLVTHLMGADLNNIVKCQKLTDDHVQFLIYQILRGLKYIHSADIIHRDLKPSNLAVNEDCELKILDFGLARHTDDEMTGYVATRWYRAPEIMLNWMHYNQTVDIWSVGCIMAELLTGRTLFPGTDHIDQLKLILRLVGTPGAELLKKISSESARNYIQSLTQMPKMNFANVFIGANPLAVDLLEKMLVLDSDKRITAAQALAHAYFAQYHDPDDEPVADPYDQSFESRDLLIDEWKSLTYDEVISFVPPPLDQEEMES

Consider `Cc1ccc(C(=O)NC2(C)CC2)cc1-c1cc2cnnc(-c3ccc(F)cc3F)c2n(C)c1=O`, for which the concentration for half-maximal inhibition (IC50) (in general, the concentration needed to halve the response being measured) was 27.4 nM in [1], 14.5 nM in the series with THP-1 and 3.1 nM in series [2].

As to `Cn1c(=O)c(Cc2ccc(F)cc2F)cc2cnnc(-c3ccc(F)cc3F)c21`, the figures for the IC50 (in series [1]; with THP-1; in series [2]) were 213 nM, 49 nM and 6.1 nM, respectively.

Regarding `Cc1cnc(C(=O)NC2CC2)cc1-c1cc2cnnc(-c3ccc(F)cc3F)c2n(C)c1=O`, the figures for the IC50 (in series [1]; in the series on THP-1; in [2]) were 63.3 nM, 80.5 nM and 14.5 nM, respectively.

With `Cc1ccc(C(=O)NC2CC2)cc1-c1cc2cnnc(-c3ccc(F)cc3F)c2n(C)c1=O`, the area under the curve (AUC) (as a rule, the area under the concentration-time curve, a measure of exposure) in series [3] came out at 7630 ng·h/mL. Also, the bioavailability (usually dose-corrected exposure relative to a reference, in per cent) in series [4] is 86%. In addition, the half-life (in general, the time needed for the level to fall by half in the phase considered) in series [5] is 3.06 h. Further, the ED50 (in general, the midpoint of the dose-response relation) in the series filed under Rattus norvegicus [6] amounted to 0.03 mg/kg; with Rattus norvegicus [7], 0.06 mg/kg. Further, the IC50 in [1] was 1.8 nM; in the series with THP-1, 2.1 nM; in series [2] it was 2.7 nM. In series [8], the Vd came out at 1.04 L/kg. In addition, the clearance (in general, the rate of elimination divided by the concentration) in [9] is 3.83 mL/min/kg.

For `CN(c1ccc(F)cc1)c1cc2cnnc(-c3ccc(F)cc3F)c2n(C)c1=O`, the IC50 in series [1] was found to be 1240 nM; in the series with THP-1, 1140 nM; in series [2], 299 nM.

For `Cc1ccc(C(=O)O)cc1-c1cc2cnnc(-c3ccc(F)cc3F)c2n(C)c1=O`, the results for the half-inhibitory concentration (IC50) (in series [1]; in the series on THP-1; in series [2]) were greater than 2500 nM, greater than 2500 nM and greater than 1000 nM, respectively.

For the compound `Cn1c(=O)c(Cc2ccc(F)cc2)cc2cnnc(-c3ccc(F)cc3F)c21`, the results for the IC50 (in series [1]; in the series on THP-1; in [2]) were 697 nM, 197 nM and 55.8 nM, respectively.

As for `Cc1ccc(C(N)=O)cc1-c1cc2cnnc(-c3ccc(F)cc3F)c2n(C)c1=O`, the IC50 in series [1] amounted to 21.3 nM; with THP-1 it was 19.3 nM; in [2] it was 2.7 nM.

Take `Cn1c(=O)c(Nc2ccc(F)cc2)cc2cnnc(-c3ccc(F)cc3F)c21`: the IC50 in series [1] was determined as 61.9 nM; in the series on THP-1, 13.7 nM.

As to `Cn1c(=O)c(Nc2ncc(F)cc2F)cc2cnnc(-c3ccc(F)cc3F)c21`, the figures for the IC50 (in series [1]; in the series on THP-1) were greater than 2500 nM and 982 nM, respectively.

Consider `Cn1c(=O)c(Oc2ccc(F)cc2F)cc2cnnc(-c3ccc(F)cc3F)c21`, for which the IC50 came out at 70.5 nM in series [1] and 107 nM in the series with THP-1.

With `Cn1c(=O)c(-c2cc(C(=O)NC3CC3)ccc2Cl)cc2cnnc(-c3ccc(F)cc3F)c21`, the 50% inhibitory concentration (IC50) in [1] turned out to be 8.3 nM; in the series on THP-1, 6.3 nM; in series [2], 2.6 nM.

For `Cn1c(=O)c(Oc2ccc(F)cc2)cc2cnnc(-c3ccc(F)cc3F)c21`, the IC50 was 227 nM in series [1], 235 nM with THP-1 and 78 nM in series [2].

With `CNC(=O)c1ccc(C)c(-c2cc3cnnc(-c4ccc(F)cc4F)c3n(C)c2=O)c1`, the concentration for half-maximal inhibition (IC50) in [1] came to 30 nM; in the series on THP-1, 24.3 nM.

Take `Cc1c(F)cc(C(=O)NC2CC2)cc1-c1cc2cnnc(-c3ccc(F)cc3F)c2n(C)c1=O`: the AUC in series [3] was determined as 6740 ng·h/mL. Moreover, in [4], the bioavailability worked out at 55%. In addition, in [5], the half-life was 4.66 h. The half-inhibitory concentration (IC50) in [1] is 1.6 nM; with THP-1, 1.1 nM; in series [2] it was 1.4 nM. Moreover, the Vd in [8] was found to be 1.19 L/kg.

As for `Cn1c(=O)c(Nc2ccc(F)cn2)cc2cnnc(-c3ccc(F)cc3F)c21`, the concentration for half-maximal inhibition (IC50) (in series [1]; with THP-1) was greater than 2500 nM in each case.

With `Cn1c(=O)c(Nc2ccc(F)cc2F)cc2cnnc(-c3ccc(F)cc3F)c21`, the half-inhibitory concentration (IC50) in [1] was 11.7 nM; in the series on THP-1, 4.5 nM; in [2], 0.9 nM.

The record behind these values is ChEMBL document CHEMBL1250511, “Discovery of pyridazinopyridinones as potent and selective p38 mitogen-activated protein kinase inhibitors” (J Med Chem, 2010).
